Converted amounts (≈) assume the structure as drawn.
Columns and labels:
Assay type in all cases: functional
Bacillus cereus = assay: In vitro antibacterial activity measured as minimum inhibitory concentration was evaluated on Bacillus cereus ATCC 11778 (Bc).; conditions: Bacillus cereus, ATCC 11778; read-out: MIC
Summary of the method: (§1)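 Serial 2-fold agar dilution in Mueller Hinton medium, run side by side with reference quinolones. Inoculum 10^5 cfu/mL; compound range 0.007–16 µg/mL.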

Bacillus subtilis = assay: In vitro antibacterial activity measured as minimum inhibitory concentration was evaluated on Bacillus subtilis ATCC 6633(Bs).; conditions: Bacillus subtilis, ATCC 6633; read-out: MIC; summary of the method: as §1
Enterobacter cloacae = assay: In vitro antibacterial activity measured as minimum inhibitory concentration, was evaluated on Enterobacter cloacae ATCC 23355 (Ecl).; conditions: Enterobacter cloacae, ATCC 23355; read-out: MIC
Klebsiella pneumoniae = assay: In vitro antibacterial activity measured as minimum inhibitory concentration was evaluated on klebsiella pneumoniae ATCC 10031 (Kp).; conditions: Klebsiella pneumoniae, ATCC 10031; read-out: MIC
Summary of the method: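 Serial 2-fold agar dilution in Mueller Hinton medium, run side by side with reference quinolones.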

Pseudomonas aeruginosa [1] = assay: In vivo efficacy as ED50 against Pseudomonas aeruginosa HS-116 by oral administration in mice.; conditions: Pseudomonas aeruginosa, po; read-out: ED50
Summary of the method: (§2)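 Mice, 4 groups of 10, infected intraperitoneally with slightly more than the LD100 of the organism. A single oral dose was given immediately after infection, with four doses (one per group) chosen from in vitro activity. Survival was scored after one week. ED50 (total dose, mg/kg, protecting 50%) was interpolated among group survival rates.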

Staphylococcus aureus [2] = assay: In vivo efficacy as ED50 against Staphylococcus aureus HS-93 by oral administration in mice.; conditions: Staphylococcus aureus, po; read-out: ED50; summary of the method: as §2
Escherichia coli [3] = assay: In vivo efficacy as ED50 against Escherichia coli HM-42 by oral administration in mice.; conditions: Escherichia coli, po; read-out: ED50; summary of the method: as §2
Proteus vulgaris = assay: In vitro antibacterial activity measured as minimum inhibitory concentration was evaluated on proteus vulgaris ATCC 8427 (Pv).; conditions: Proteus vulgaris, ATCC 8427; read-out: MIC; summary of the method: as §1
Staphylococcus aureus [4] = assay: In vitro antibacterial activity measured as minimum inhibitory concentration was evaluated on Staphylococcus aureus ATCC 25178 (Sa).; conditions: Staphylococcus aureus, ATCC 25178; read-out: MIC; summary of the method: as §1
[5] = test system: Staphylococcus epidermidis; assay: In vitro antibacterial activity measured as minimum inhibitory concentration was evaluated on Staphylococcus epidermidis ATCC 155-1 (Se).; conditions: Staphylococcus epidermidis, ATCC 155-1; read-out: MIC; summary of the method: as §1
Enterococcus faecalis = assay: In vitro antibacterial activity measured as minimum inhibitory concentration was evaluated on Streptococcus faecalis ATCC 10541 (Sf).; conditions: Enterococcus faecalis, ATCC 10541; read-out: MIC; summary of the method: as §1
Escherichia coli [6] = assay: In vitro antibacterial activity measured as minimum inhibitory concentration, was evaluated on Escherichia coli ATCC 23559(Ec).; conditions: Escherichia coli, ATCC 23559; read-out: MIC; summary of the method: as §1
Morganella morganii = assay: In vitro antibacterial activity measured as minimum inhibitory concentration was evaluated on morganella morganii ATCC 8019 (Mm).; conditions: Morganella morganii, ATCC 8019; read-out: MIC; summary of the method: as §1
Pseudomonas aeruginosa [7] = assay: In vitro antibacterial activity measured as minimum inhibitory concentration was evaluated on Pseudomonas aeruginosa ATCC 10145 (Pa).; conditions: Pseudomonas aeruginosa, ATCC 10145; read-out: MIC; summary of the method: as §1

| Compound | MIC (Bacillus cereus) [µg/mL] | MIC (Bacillus subtilis) [µg/mL] | MIC (Enterobacter cloacae) [µg/mL] | MIC (Klebsiella pneumoniae) [µg/mL] | MIC (Proteus vulgaris) [µg/mL] | MIC (Staphylococcus aureus [4]) [µg/mL] | MIC [5] [µg/mL] | MIC (Enterococcus faecalis) [µg/mL] | MIC (Escherichia coli [6]) [µg/mL] | MIC (Morganella morganii) [µg/mL] | MIC (Pseudomonas aeruginosa [7]) [µg/mL] | ED50 (Pseudomonas aeruginosa [1]) [mg/kg] | ED50 (Staphylococcus aureus [2]) [mg/kg] | ED50 (Escherichia coli [3]) [mg/kg] |
| --- | --- | --- | --- | --- | --- | --- | --- | --- | --- | --- | --- | --- | --- | --- |
| C[C@H]1COc2c(N3CC(C)(N(C)C)C3)c(F)cc3c(=O)c(C(=O)O)cn1c23 | 0.5 (≈ 1.33 µM) | 0.06 (≈ 0.16 µM) | 0.5 (≈ 1.33 µM) | 0.12 (≈ 0.32 µM) | 0.5 (≈ 1.33 µM) | 0.25 (≈ 0.666 µM) | 0.12 (≈ 0.32 µM) | 2 (≈ 5.33 µM) | 0.12 (≈ 0.32 µM) | 0.25 (≈ 0.666 µM) | 4 (≈ 10.7 µM) | – | – | – |
| CCNCC1(C)CN(c2c(F)cc3c(=O)c(C(=O)O)cn4c3c2OC[C@@H]4C)C1 | 0.5 (≈ 1.28 µM) | 0.06 (≈ 0.154 µM) | 0.5 (≈ 1.28 µM) | 1 (≈ 2.57 µM) | 1 (≈ 2.57 µM) | 0.5 (≈ 1.28 µM) | 0.25 (≈ 0.642 µM) | 2 (≈ 5.14 µM) | 0.25 (≈ 0.642 µM) | 1 (≈ 2.57 µM) | 8 (≈ 20.5 µM) | – | – | – |
| CC1C(N)CN1c1cc2c(cc1F)c(=O)c(C(=O)O)cn2-c1ccc(F)cc1F (stereo not given) | – | 0.03 (≈ 0.0744 µM) | – | – | 0.5 (≈ 1.24 µM) | – | – | 1 (≈ 2.48 µM) | 0.06 (≈ 0.149 µM) | – | 2 (≈ 4.96 µM) | 78 | 8.1 | 6 |
| C[C@H]1COc2c(N3CC(N(C)C)C3)c(F)cc3c(=O)c(C(=O)O)cn1c23 | 0.06 (≈ 0.166 µM) | 0.015 (≈ 0.0415 µM) | 0.06 (≈ 0.166 µM) | 0.015 (≈ 0.0415 µM) | 0.25 (≈ 0.692 µM) | 0.12 (≈ 0.332 µM) | 0.12 (≈ 0.332 µM) | 2 (≈ 5.53 µM) | 0.06 (≈ 0.166 µM) | 0.12 (≈ 0.332 µM) | 4 (≈ 11.1 µM) | – | – | – |
| CC1C(N)CN1c1nc2c(cc1F)c(=O)c(C(=O)O)cn2-c1ccc(F)cc1F (stereo not given) | – | 0.06 (≈ 0.148 µM) | – | 0.06 (≈ 0.148 µM) | 1 (≈ 2.47 µM) | – | – | 1 (≈ 2.47 µM) | 0.12 (≈ 0.297 µM) | – | 1 (≈ 2.47 µM) | 140 | 8.9 | 3.3 |
| C[C@@H]1[C@@H](N)CN1c1c(F)cc2c(=O)c(C(=O)O)cn(-c3ccc(F)cc3F)c2c1Cl | 1 (≈ 2.28 µM) | 0.12 (≈ 0.274 µM) | 0.25 (≈ 0.571 µM) | 0.5 (≈ 1.14 µM) | 1 (≈ 2.28 µM) | 0.25 (≈ 0.571 µM) | 0.5 (≈ 1.14 µM) | 2 (≈ 4.57 µM) | 0.25 (≈ 0.571 µM) | 0.5 (≈ 1.14 µM) | 2 (≈ 4.57 µM) | – | – | – |
| CC1C(N)CN1c1c(F)cc2c(=O)c(C(=O)O)cn(-c3ccc(F)cc3)c2c1F (stereo not given) | – | – | – | – | 0.5 (≈ 1.24 µM) | – | – | 2 (≈ 4.96 µM) | 0.12 (≈ 0.298 µM) | – | 2 (≈ 4.96 µM) | 55 | 5.7 | 2.5 |

Compounds with a lower MIC (Escherichia coli [6]), results first:

| MIC (Bacillus cereus) [µg/mL] | MIC (Bacillus subtilis) [µg/mL] | MIC (Enterobacter cloacae) [µg/mL] | MIC (Klebsiella pneumoniae) [µg/mL] | MIC (Proteus vulgaris) [µg/mL] | MIC (Staphylococcus aureus [4]) [µg/mL] | MIC [5] [µg/mL] | MIC (Enterococcus faecalis) [µg/mL] | MIC (Escherichia coli [6]) [µg/mL] | MIC (Morganella morganii) [µg/mL] | MIC (Pseudomonas aeruginosa [7]) [µg/mL] | Compound | ED50 (Pseudomonas aeruginosa [1]) [mg/kg] | ED50 (Staphylococcus aureus [2]) [mg/kg] | ED50 (Escherichia coli [3]) [mg/kg] |
| --- | --- | --- | --- | --- | --- | --- | --- | --- | --- | --- | --- | --- | --- | --- |
| 0.03 (≈ 0.082 µM) | 0.03 (≈ 0.082 µM) | 0.03 (≈ 0.082 µM) | 0.015 (≈ 0.041 µM) | 0.03 (≈ 0.082 µM) | 0.03 (≈ 0.082 µM) | 0.03 (≈ 0.082 µM) | 0.06 (≈ 0.164 µM) | 0.015 (≈ 0.041 µM) | 0.03 (≈ 0.082 µM) | – | CC1C(N)CN1c1c(F)cc2c(=O)c(C(=O)O)cn(C3CC3)c2c1Cl (stereo not given) | 38 | 9.6 | 2.8 |
| 0.015 (≈ 0.0412 µM) | 0.015 (≈ 0.0412 µM) | 0.015 (≈ 0.0412 µM) | 0.015 (≈ 0.0412 µM) | 0.06 (≈ 0.165 µM) | 0.015 (≈ 0.0412 µM) | 0.015 (≈ 0.0412 µM) | 0.06 (≈ 0.165 µM) | 0.015 (≈ 0.0412 µM) | 0.015 (≈ 0.0412 µM) | – | CC1C(N)CN1c1c(F)c(N)c2c(=O)c(C(=O)O)cn(C3CC3)c2c1F (stereo not given) | 102 | 8.7 | 4.2 |
| 0.03 (≈ 0.0685 µM) | 0.03 (≈ 0.0685 µM) | – | – | – | – | 0.06 (≈ 0.137 µM) | – | 0.03 (≈ 0.0685 µM) | – | 0.5 (≈ 1.14 µM) | CC1C(N)CN1c1c(F)cc2c(=O)c(C(=O)O)cn(-c3ccc(F)cc3F)c2c1Cl (stereo not given) | – | – | – |
| 0.12 (≈ 0.36 µM) | 0.06 (≈ 0.18 µM) | 0.015 (≈ 0.045 µM) | 0.015 (≈ 0.045 µM) | 0.25 (≈ 0.75 µM) | 0.12 (≈ 0.36 µM) | 0.06 (≈ 0.18 µM) | 0.12 (≈ 0.36 µM) | 0.015 (≈ 0.045 µM) | 0.06 (≈ 0.18 µM) | 0.25 (≈ 0.75 µM) | C[C@H]1COc2c(N3CC(N)C3)c(F)cc3c(=O)c(C(=O)O)cn1c23 | – | – | – |
